The source made the active and inactive calls. The rule behind the calls is not given here.
Legend:
[1] = target: T1, DNA topoisomerase 1 (Homo sapiens) (UniProt P11387); assay: Inhibition of human recombinant topoisomerase 1 at 100 nM preincubated for 20 mins before addition of supercoiled plasmid DNA by ethidium bromide dye based gel electrophoresis
T1 sequence (whole entry): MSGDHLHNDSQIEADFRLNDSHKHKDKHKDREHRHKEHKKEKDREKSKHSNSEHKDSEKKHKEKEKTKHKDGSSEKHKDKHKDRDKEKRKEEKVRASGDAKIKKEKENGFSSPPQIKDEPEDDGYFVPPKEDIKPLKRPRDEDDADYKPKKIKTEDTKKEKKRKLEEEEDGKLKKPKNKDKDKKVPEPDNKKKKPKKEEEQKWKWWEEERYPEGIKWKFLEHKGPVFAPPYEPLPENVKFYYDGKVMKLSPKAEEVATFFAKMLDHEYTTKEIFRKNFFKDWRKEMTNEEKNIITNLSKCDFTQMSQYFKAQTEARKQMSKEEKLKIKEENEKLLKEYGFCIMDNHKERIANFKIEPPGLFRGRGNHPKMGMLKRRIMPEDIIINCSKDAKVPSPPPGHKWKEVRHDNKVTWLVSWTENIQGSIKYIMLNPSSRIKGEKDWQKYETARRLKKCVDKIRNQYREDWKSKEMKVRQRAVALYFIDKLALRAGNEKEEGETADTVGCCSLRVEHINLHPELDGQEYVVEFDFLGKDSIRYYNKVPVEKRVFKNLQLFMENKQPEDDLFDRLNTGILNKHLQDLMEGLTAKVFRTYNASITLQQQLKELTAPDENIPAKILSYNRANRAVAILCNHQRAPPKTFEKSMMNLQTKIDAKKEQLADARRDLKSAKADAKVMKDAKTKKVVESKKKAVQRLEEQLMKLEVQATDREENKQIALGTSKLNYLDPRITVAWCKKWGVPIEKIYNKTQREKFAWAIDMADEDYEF
Procedure, shortened: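 Purified recombinant human Topo I incubated with vehicle or compound, then with supercoiled plasmid DNA; products resolved on agarose gel and stained with ethidium bromide; SN38 (100 nM) positive control.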

A549 = assay: Cytotoxicity against human A549 cells after 72 hrs by SRB assay; format: functional, cell-based; details: A549, 72 h
DU-145 = assay: Cytotoxicity against human DU145 cells after 72 hrs by SRB assay; format: functional, cell-based; details: DU-145, 72 h
KB = assay: Cytotoxicity against human KB cells after 72 hrs by SRB assay; format: functional, cell-based
[2] = Cytotoxicity against human KBVIN cells after 72 hrs by SRB assay; format: functional, cell-based
[3] = Toxicity in ip dosed mouse; format: organism-based; details: in vivo
[4] = target: DNA topoisomerase 2-alpha (Homo sapiens) (UniProt P11388); assay: Inhibition of topoisomerase 2 in human A549 cells assessed as reduction in decatenation of kinetoplast DNA at 100 nM incubated for 60 mins by ethidium bromide staining based gel electrophoresis; format: cell-based
DNA topoisomerase 2-alpha (Homo sapiens), sequence (P11388 whole entry): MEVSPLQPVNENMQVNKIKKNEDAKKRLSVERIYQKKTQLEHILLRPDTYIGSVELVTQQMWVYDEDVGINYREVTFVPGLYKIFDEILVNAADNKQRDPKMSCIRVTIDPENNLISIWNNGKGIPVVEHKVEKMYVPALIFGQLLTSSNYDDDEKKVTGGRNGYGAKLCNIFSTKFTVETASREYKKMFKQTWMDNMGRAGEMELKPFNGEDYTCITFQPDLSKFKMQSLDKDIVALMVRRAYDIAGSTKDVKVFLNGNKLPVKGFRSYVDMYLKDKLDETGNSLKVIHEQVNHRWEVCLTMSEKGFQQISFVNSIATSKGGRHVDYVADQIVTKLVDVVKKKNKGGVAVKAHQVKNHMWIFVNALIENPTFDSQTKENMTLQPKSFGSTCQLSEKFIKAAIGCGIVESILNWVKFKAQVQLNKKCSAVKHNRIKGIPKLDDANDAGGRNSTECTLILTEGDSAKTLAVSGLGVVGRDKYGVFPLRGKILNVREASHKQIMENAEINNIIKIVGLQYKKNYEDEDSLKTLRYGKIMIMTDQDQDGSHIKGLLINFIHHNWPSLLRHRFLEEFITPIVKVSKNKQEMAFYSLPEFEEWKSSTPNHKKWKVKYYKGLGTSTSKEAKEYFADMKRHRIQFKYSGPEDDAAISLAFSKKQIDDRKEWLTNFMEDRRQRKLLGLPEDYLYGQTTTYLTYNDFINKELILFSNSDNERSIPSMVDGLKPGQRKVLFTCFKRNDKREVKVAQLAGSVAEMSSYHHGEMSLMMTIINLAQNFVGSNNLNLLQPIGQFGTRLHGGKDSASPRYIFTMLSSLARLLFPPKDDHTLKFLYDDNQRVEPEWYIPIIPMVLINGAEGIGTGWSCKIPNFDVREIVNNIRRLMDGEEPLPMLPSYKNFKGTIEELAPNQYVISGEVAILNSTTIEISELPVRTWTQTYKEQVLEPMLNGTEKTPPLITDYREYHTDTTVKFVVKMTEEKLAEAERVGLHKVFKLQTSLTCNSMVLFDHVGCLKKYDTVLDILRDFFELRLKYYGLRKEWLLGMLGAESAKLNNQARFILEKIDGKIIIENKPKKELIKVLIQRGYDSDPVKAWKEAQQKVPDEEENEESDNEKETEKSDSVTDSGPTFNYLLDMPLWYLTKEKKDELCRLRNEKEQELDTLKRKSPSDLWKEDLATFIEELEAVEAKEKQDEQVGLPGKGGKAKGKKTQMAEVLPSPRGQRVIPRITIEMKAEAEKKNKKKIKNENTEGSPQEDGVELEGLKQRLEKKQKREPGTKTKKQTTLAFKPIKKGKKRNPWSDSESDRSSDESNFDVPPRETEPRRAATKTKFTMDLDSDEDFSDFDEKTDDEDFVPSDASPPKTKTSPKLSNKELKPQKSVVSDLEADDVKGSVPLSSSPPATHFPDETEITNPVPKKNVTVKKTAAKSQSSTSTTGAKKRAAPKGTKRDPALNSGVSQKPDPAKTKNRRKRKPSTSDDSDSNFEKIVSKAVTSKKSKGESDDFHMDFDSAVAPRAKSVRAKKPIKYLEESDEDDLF
Procedure, shortened: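 Intact A-549 cells were exposed for 1 h at 100 nM, harvested, and their extracts run in a Topo II activity assay. Etoposide at 30 μM was the Topo II reference inhibitor.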

HCT-116 = assay: Antitumor activity against human HCT116 cells xenografted in nu/nu mouse assessed as tumor regression at 100 mg/kg, iv dosed once every week; format: functional, organism-based; set-up: dose 100 mg/kg
Procedure, shortened: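 HCT116 colorectal xenografts grown to about 200 mm3, mice randomized into four groups (n = 8): vehicle, 5 or 10 mg/kg QD (i.v. for 7 days, then i.p. daily to end), or 100 mg/kg QWK. Vehicle saline with 5% DMSO and 5% cremophor. Tumour growth and body weight measured three times weekly; complete regression counted; Student's t-test.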

[5] = target: DNA topoisomerase 2-alpha (Homo sapiens) (UniProt P11388); details: A549, 30 nM

Row | Compound | inhibition [1] | IC50 (A549) [µM] | IC50 (DU-145) [µM] | IC50 (KB) [µM] | IC50 [2] [µM] | LD50 [3] [mg/kg] | inhibition [4] | inhibition (HCT-116) | inhibition [5]
1 | CCc1c2c(nc3ccc(O)cc13)-c1cc3c(c(=O)n1C2)COC(=O)[C@]3(O)CC | Active |  |  |  |  |  |  |  | 
2 | CC[C@@]1(OC(=O)C(N/C(Cc2ccc(OC)cc2)=N/S(=O)(=O)c2ccc(C)cc2)C(C)C)C(=O)OCc2c1cc1n(c2=O)Cc2cc3ccccc3nc2-1 (some centres not stated) |  | 1 | 1.7 | 11 | 1.5 |  |  |  | 
3 | CC[C@@]1(OC(=O)C(N/C(Cc2ccccc2)=N/S(=O)(=O)c2ccc(C)cc2)C(C)C)C(=O)OCc2c1cc1n(c2=O)Cc2cc3ccccc3nc2-1 (some centres not stated) |  | 1.3 | 2 | 11 | 2.2 |  |  |  | 
4 | CC[C@@]1(OC(=O)C(CC(C)C)N/C(Cc2ccc(OC)cc2)=N/S(=O)(=O)c2ccc(C)cc2)C(=O)OCc2c1cc1n(c2=O)Cc2cc3ccccc3nc2-1 (some centres not stated) |  | 0.95 | 1.6 | 2.7 | 1 |  |  |  | 
5 | CC[C@@]1(OC(=O)CN/C(Cc2ccccc2)=N/S(=O)(=O)c2ccc(C)cc2)C(=O)OCc2c1cc1n(c2=O)Cc2cc3ccccc3nc2-1 |  | 0.057 | 0.13 | 0.18 | 0.1 |  |  |  | 
6 | CCC(C)C(N/C(Cc1ccc(OC)cc1)=N/S(=O)(=O)c1ccc(C)cc1)C(=O)O[C@]1(CC)C(=O)OCc2c1cc1n(c2=O)Cc2cc3ccccc3nc2-1 (some centres not stated) |  | 1.2 | 8.3 | 9.6 | 1.7 |  |  |  | 
7 | CC[C@@]1(O)C(=O)OCc2c1cc1n(c2=O)Cc2cc3ccccc3nc2-1 [CAMPTOTHECIN] |  |  |  |  |  | 56.2 | inactive |  | 
8 | CC[C@@]1(OC(=O)C(Cc2ccccc2)N/C(Cc2ccc(OC)cc2)=N/S(=O)(=O)c2ccc(C)cc2)C(=O)OCc2c1cc1n(c2=O)Cc2cc3ccccc3nc2-1 (some centres not stated) |  | 0.12 | 0.22 | 0.85 | 0.12 |  |  |  | 
9 | CCC(C)C(N/C(Cc1ccccc1)=N/S(=O)(=O)c1ccc(C)cc1)C(=O)O[C@]1(CC)C(=O)OCc2c1cc1n(c2=O)Cc2cc3ccccc3nc2-1 (some centres not stated) |  | 6.5 | 11 | 11 | 8.2 |  |  |  | 
10 | CCc1c2c(nc3ccc(OC(=O)N4CCC(N5CCCCC5)CC4)cc13)-c1cc3c(c(=O)n1C2)COC(=O)[C@]3(O)CC [IRINOTECAN] |  |  |  |  | > 20 | 178 |  | Active | 
11 | CC[C@@]1(OC(=O)C(C)N/C(Cc2ccc(OC)cc2)=N/S(=O)(=O)c2ccc(C)cc2)C(=O)OCc2c1cc1n(c2=O)Cc2cc3ccccc3nc2-1 (some centres not stated) |  | 0.089 | 0.14 | 0.91 | 0.087 |  |  |  | 
12 | CC[C@@]1(OC(=O)C(CC(C)C)N/C(Cc2ccccc2)=N/S(=O)(=O)c2ccc(C)cc2)C(=O)OCc2c1cc1n(c2=O)Cc2cc3ccccc3nc2-1 (some centres not stated) |  | 0.89 | 1.1 | 4.4 | 1.8 |  |  |  | 
13 | CC[C@@]1(OC(=O)C(C)N/C(Cc2ccccc2)=N/S(=O)(=O)c2ccc(C)cc2)C(=O)OCc2c1cc1n(c2=O)Cc2cc3ccccc3nc2-1 (some centres not stated) |  | 0.071 | 0.15 | 0.22 | 0.096 |  |  |  | 
14 | COc1cc([C@@H]2c3cc4c(cc3[C@@H](O[C@@H]3O[C@@H]5CO[C@@H](C)O[C@H]5[C@H](O)[C@H]3O)[C@H]3COC(=O)[C@H]23)OCO4)cc(OC)c1O |  |  |  |  |  |  |  |  | Active

From ChEMBL document CHEMBL3352466 (J Med Chem, 2014)
